Calls of active or inactive are those of the source. No cut-off for these calls is given here.
What was measured:
[1] = tested on: Human immunodeficiency virus 1; assay: Antiviral activity against HIV1 NL4-3 infected in human […] cells assessed as protection against virus-induced cytopathic effect measured on day 5 post infection by MTT assay; assay type: functional, cell-based; conditions: Human immunodeficiency virus 1, NL4-3, 120 h
Summary of the method: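 Values are means of two to three independent experiments, each run in triplicate. The lowest detectable concentration is reported where activity fell below the assay limit.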

[2] = tested on: Human immunodeficiency virus 1; assay: Antiviral activity against HIV1 harboring reverse transcriptase K103N /[…] double mutant infected in human […] cells assessed as protection against virus-induced cytopathic effect measured on day 5 post infection by MTT assay; assay type: functional, cell-based; conditions: Human immunodeficiency virus 1, 120 h
[3] = target: Human immunodeficiency virus type 1 reverse transcriptase (Human immunodeficiency virus 1, UniProt Q72547, Y181C); assay: Inhibition of HIV1 reverse transcriptase p66 Y181C mutant associated RNA dependent DNA polymerase activity expressed in Escherichia coli assessed as reduction in [3H]dTTP incorporation using poly(rA)/oligo(dT) as template/primer by scintillation counting analysis
[4] = Inhibition of HIV1 reverse transcriptase p66 K103N/[…] double mutant associated RNA dependent DNA polymerase activity expressed in Escherichia coli assessed as reduction in [3H]dTTP incorporation using poly(rA)/oligo(dT) as template/primer by scintillation counting analysis; parameters: species or system Human immunodeficiency virus 1
[5] = target: Human immunodeficiency virus type 1 reverse transcriptase (Human immunodeficiency virus 1, UniProt Q72547, Y181I); assay: Inhibition of HIV1 reverse transcriptase p66 Y181I mutant associated RNA dependent DNA polymerase activity expressed in Escherichia coli assessed as reduction in [3H]dTTP incorporation using poly(rA)/oligo(dT) as template/primer by scintillation counting analysis
[6] = tested on: Human immunodeficiency virus 1; assay: Antiviral activity against HIV1 harboring reverse transcriptase Y188L mutant infected in human […] cells assessed as protection against virus-induced cytopathic effect measured on day 5 post infection by MTT assay; assay type: functional, cell-based; conditions: Human immunodeficiency virus 1, 120 h
[7] = tested on: Human immunodeficiency virus 1; assay: Antiviral activity against HIV1 harboring reverse transcriptase Y181C mutant infected in human […] cells assessed as protection against virus-induced cytopathic effect measured on day 5 post infection by MTT assay; assay type: functional, cell-based; conditions: Human immunodeficiency virus 1, 120 h
[8] = target: Human immunodeficiency virus type 1 reverse transcriptase (Human immunodeficiency virus 1, UniProt Q72547, K103N); assay: Inhibition of HIV1 reverse transcriptase p66 K103N mutant associated RNA dependent DNA polymerase activity expressed in Escherichia coli assessed as reduction in [3H]dTTP incorporation using poly(rA)/oligo(dT) as template/primer by scintillation counting analysis
[9] = target: Human immunodeficiency virus type 1 reverse transcriptase (Human immunodeficiency virus 1, UniProt Q72547); assay: Inhibition of HIV1 NL4-3 reverse transcriptase His-tagged p66/p51 associated RNA dependent DNA polymerase activity expressed in Escherichia coli assessed as reduction in [3H]dTTP incorporation using poly(rA)/oligo(dT) as template/primer by scintillation counting analysis
[10] = tested on: Human immunodeficiency virus 1; assay: Antiviral activity against HIV1 harboring reverse transcriptase K103N mutant infected in human […] cells assessed as protection against virus-induced cytopathic effect measured on day 5 post infection by MTT assay; assay type: functional, cell-based; conditions: Human immunodeficiency virus 1, 120 h
[11] = tested on: hippocampal neurons (Mus musculus); assay: Neuroprotective activity against glutamate-induced excitotoxicity in C57BL/6 mouse hippocampal neurons assessed as increase in cell viability at 1000 nM preincubated for 30 mins followed by reincubation in conditioned culture media for 18 hrs in presence of glutamate by hemacytometric analysis
[12] = tested on: Human immunodeficiency virus 1; assay: Ratio of EC50 for HIV-1 harboring reverse transcriptase K103N mutant infected in human MT4 cells to EC50 for HIV1 NL4-3 infected in human MT4 cells; assay type: functional
Summary of the method: (§1)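 Fold change calculated as EC50 against the stated resistant mutant HIV-1 strain divided by EC50 against wild-type NL4-3. Both EC50s come from MTT read-out of virus-induced death in MT-4 cells, mean of two to three independent experiments each in triplicate.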

[13] = Selectivity index, ratio of CC50 for human MT4 cells to EC50 for HIV1 NL4-3 infected in human MT4 cells; assay type: toxicity, cell-based; conditions: read-out: Ratio CC50/EC50
Summary of the method: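 SI computed as CC50/EC50, using the MTT-based CC50 in uninfected MT-4 cells and the MTT-based EC50 against HIV-1 NL4-3-induced cell death in MT-4 cells. Experiments were run in triplicate, two to three times.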

[14] = tested on: Human immunodeficiency virus 1; assay: Ratio of EC50 for HIV-1 harboring reverse transcriptase Y181C mutant infected in human MT4 cells to EC50 for HIV1 NL4-3 infected in human MT4 cells; assay type: functional; summary of the method: as §1
[15] = Cytotoxicity against human MT4 cells assessed as cell viability by MTT assay; assay type: cell-based
Summary of the method: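 Uninfected MT-4 cells scored for viability by MTT. […] Values are means of two to three independent experiments, each run in triplicate.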

[16] = tested on: BV-2; assay: Effect on fizz mRNA levels in C57BL/6 mouse BV2 cells at 1000 nM after 24 hrs by RT-PCR assay; assay type: functional, cell-based
[17] = tested on: Human immunodeficiency virus 1; assay: Ratio of EC50 for HIV-1 harboring reverse transcriptase K103N/[…] double mutant infected in human MT4 cells to EC50 for HIV1 NL4-3 infected in human MT4 cells; assay type: functional; summary of the method: as §1
[18] = tested on: BV-2; assay: Antineuroinflammatory activity in C57BL/6 mouse BV2 cells assessed as inhibition of LPS-induced nitric oxide production at 1 to 10 uM after 24 hrs by Griess assay; assay type: functional, cell-based
[19] = tested on: BV-2; assay: Downregulation of CD86 mRNA levels in C57BL/6 mouse BV2 cells at 1000 nM after 24 hrs by RT-PCR assay; assay type: functional, cell-based
[20] = tested on: BV-2; assay: Effect on CD163 mRNA levels in C57BL/6 mouse BV2 cells at 1000 nM after 24 hrs by RT-PCR assay; assay type: functional, cell-based
[21] = tested on: BV-2; assay: Downregulation of iNOS mRNA levels in C57BL/6 mouse BV2 cells at 1000 nM after 24 hrs by RT-PCR assay; assay type: functional, cell-based
[22] = tested on: Human immunodeficiency virus 1; assay: Ratio of EC50 for HIV-1 harboring reverse transcriptase Y188L mutant infected in human MT4 cells to EC50 for HIV1 NL4-3 infected in human MT4 cells; assay type: functional; summary of the method: as §1
[23] = tested on: BV-2; assay: Cytotoxicity against C57BL/6 mouse BV2 cells assessed as effect on cell proliferation rate at 10 to 10000 nM up to 48 hrs by MTT assay; assay type: cell-based; conditions: bv-2, 48 h, 10 µM
Summary of the method: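 BV2 microglial cells cultured with compound at 10, 102, 103 and 104 nM, then proliferation rate measured.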

| Compound | EC50 [1] | EC50 [2] | IC50 [3] | IC50 [4] | IC50 [5] | EC50 [6] | EC50 [7] | IC50 [8] | IC50 [9] | EC50 [10] | Activity [11] | CC50 [15] | Activity [16] | Activity [18] | Activity [20] | Activity [21] | Activity [23] | other results |
| --- | --- | --- | --- | --- | --- | --- | --- | --- | --- | --- | --- | --- | --- | --- | --- | --- | --- | --- |
| Cc1cc(C)cc(S(=O)(=O)c2c(C(=O)N[C@H](C)C(=O)NCc3ccncc3)[nH]c3ccc(Cl)cc23)c1 | 0.7 nM | 7120 nM | 61000 nM | > 200000 nM | 61000 nM | > 23100 nM | 181 nM | > 50000 nM | 13000 nM | 114 nM |  |  |  |  |  |  |  |  |
| Cc1cc(C)cc(S(=O)(=O)c2c(C(=O)N[C@@H](C)c3ccccc3F)[nH]c3ccc(Cl)cc23)c1 | 0.7 nM | > 51600 nM | 17200 nM | > 10000 nM | 17200 nM | > 51600 nM | 680 nM |  | 175 nM | 103 nM |  |  |  |  |  |  |  |  |
| Cc1cc(C)cc(S(=O)(=O)c2c(C(=O)N[C@H](C)c3ccccc3F)[nH]c3ccc(Cl)cc23)c1 | 0.7 nM | 2490 nM | 456 nM | 222 nM | 456 nM | 165 nM | 0.7 nM | 228 nM | 87 nM | 0.7 nM |  |  |  |  |  |  |  |  |
| Cc1cc(C)cc(S(=O)(=O)c2c(C(=O)N[C@@H](C)C(=O)NCc3ccncc3)[nH]c3ccc(Cl)cc23)c1 | 0.7 nM | 857 nM | 870 nM | > 40000 nM | 870 nM | 666 nM | 0.7 nM | 417 nM | 506 nM | 0.7 nM |  |  |  |  |  |  |  |  |
| Cc1cc(C)cc(S(=O)(=O)c2c(C(=O)NC(C)C(=O)NCc3ccncc3)[nH]c3ccc(Cl)cc23)c1 (racemic) | 0.2 nM | 838 nM |  |  |  | 819 nM | 21 nM |  |  | 1.9 nM | Active | 19500 nM | inactive | Active | inactive | Active | Non-Toxic | Ratio EC50 [12]: 52; selectivity ratio [13]: 102000; Ratio EC50 [14]: 105; Ratio EC50 [17]: 4190; Activity [19]: Active; Ratio EC50 [22]: 4095 |
| O=C1Nc2ccc(Cl)cc2[C@@](C#CC2CC2)(C(F)(F)F)O1 [EFAVIRENZ] | 15.9 nM | > 317 nM |  |  |  | 760 nM | 160 nM |  |  | 130 nM | inactive | > 15800 nM | inactive | Active | inactive | Active | Non-Toxic |  |

Source: ChEMBL document CHEMBL4038304, “Chiral Indolylarylsulfone Non-Nucleoside Reverse Transcriptase Inhibitors as New Potent and Broad Spectrum Anti-HIV-1 Agents” (J Med Chem, 2017)
